Each structure is given as a SMILES string. The source made the active and inactive calls. The calls are words filed in the database; no cut-off is given here.

Test [1] deals with T1, Protein-S-isoprenylcysteine O-methyltransferase (Homo sapiens, UniProt O60725). As to the kind of experiment: Specific activity at ICMT at 10 uM relative to AFC. Summed up:
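Single-point vapor diffusion assay at 10 μM inhibitor. Icmt specific activity is expressed as percent of the no-inhibitor AFC control.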

Test [2] addresses T1, Protein-S-isoprenylcysteine O-methyltransferase. The experiment in a line: Inhibition of ICMT in cell free system.
The subject of test [3] is MEF. As to the kind of experiment: Cytotoxicity against icmt-positive MEF cells after 5 days by MTT assay. Type of test: functional, cell-based. Particulars: Mus musculus, 120 h. Summed up:
(§1)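 MEFs from Icmt+/+ or Icmt–/– animals were seeded at 1000 cells/well in DMEM with 10% FBS for 24 h. Medium was then changed to DMEM with 5% FBS containing compound at various concentrations, or 0.1% DMSO. After 5 days, MTT (5 mg/mL) was added for 4 h at 37 °C. Medium was removed, formazan dissolved in DMSO, and absorbance read at 590 nm.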

Test [4] concerns the target T1, Protein-S-isoprenylcysteine O-methyltransferase. As to the kind of experiment: Inhibition of Icmt-mediated GFP-K-Ras membrane localization in human Jurkat T cells at 10 uM after 24 hrs by fluorescent microscopic analysis. In kind it is cell-based. Summed up: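 Jurkat T cells (E6.1) were transfected with GFP-K-Ras and treated for 24 h with compound, vehicle, or 25 μM simvastatin. Cells were placed on poly-L-lysine-coated coverslips (100 μg/mL) and fixed in 3.7% formaldehyde for 10 min. GFP localization was scored by fluorescence microscopy in random fields of 100 cells as normal membrane, partial mislocalization or complete mislocalization.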

The test system of test [5] is MEF. As to the kind of experiment: Cytotoxicity against icmt-double mutant MEF cells after 5 days by MTT assay. In kind it is cell-based. As to conditions: Mus musculus, 120 h. Summed up: as §1
For orientation: Tetrazolium assays rely on reduction of a dye to a coloured formazan, in cell work by metabolically active cells.

Test [6] is described as follows: Cytotoxicity against human PA-TU-8902 cells after 5 days by MTT assay. Type of test: functional, cell-based. As to conditions: PaTu 8902, 120 h.

T1 sequence (O60725 whole entry, the tested form may be a part): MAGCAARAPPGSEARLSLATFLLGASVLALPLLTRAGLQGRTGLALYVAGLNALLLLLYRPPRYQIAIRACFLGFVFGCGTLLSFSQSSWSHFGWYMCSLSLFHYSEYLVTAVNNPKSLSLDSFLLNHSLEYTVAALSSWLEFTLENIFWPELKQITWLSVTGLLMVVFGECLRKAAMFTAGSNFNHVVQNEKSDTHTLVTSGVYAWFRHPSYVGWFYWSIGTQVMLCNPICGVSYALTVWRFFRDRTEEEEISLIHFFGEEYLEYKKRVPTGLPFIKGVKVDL

`COC(=O)CCSC/C=C(\C)CCn1cc(-c2ccsc2)nn1`: the Activity in test [1] turned out to be 82%.

In turn, `COC(=O)CCSC/C=C(\C)CCn1cc(CCc2ccc(-c3ccc(F)cc3)cc2)nn1` had an Activity in test [1] of 28%.

`C/C(=C\CSCCC(=O)O)CCn1cc(CCC(C)C)nn1` had an Activity in test [1] of 72%.

In turn, `C/C(=C\CSCCC(=O)O)CCn1cc(COc2ccc(-c3ccccc3)cc2)nn1` came in with an Activity in test [1] of 75%.

Turning to `COc1ccc(-c2cn(CC/C(C)=C/CSCCC(=O)O)nn2)cc1`, the Activity in test [1] was 87%.

As for `CC(C)=CCC/C(C)=C/CC/C(C)=C/CCc1cn(CCC(=O)O)nn1`, the Activity in test [1] stood at 69%.

In test [1], `COC(=O)CCSC/C=C(\C)CCn1cc(CCc2ccc(-c3ccc(-c4ccccc4)cc3)cc2)nn1` gave an Activity of 79%.

Consider `COC(=O)CCSC/C=C(\C)CCn1cc(CC/C=C(\C)CCC=C(C)C)nn1`, for which the Activity in test [1] is 59%.

Molecule `CCCCCc1cn(CC/C(C)=C/CSCCC(=O)O)nn1` returned an Activity in test [1] of 77%.

As to `CC(C)=CCC/C(C)=C/CC/C(C)=C/Cc1cn(CCCCC(=O)O)nn1`, the Activity in test [1] was found to be 73%.

`COC(=O)CCSC/C=C(\C)CCn1cc(COc2ccccc2)nn1` gave an Activity in test [1] of 89%.

The molecule `C/C(=C\CSCCC(=O)O)CCn1cc(CCc2ccc(-c3ccccc3)cc2)nn1` returned an Activity in test [1] of 43%.

`COC(=O)CCSC/C=C(\C)CCn1cc(-c2ccccc2)nn1` registered an Activity in test [1] of 89%.

Regarding `C/C(=C\CSCCC(=O)O)CCn1cc(CCc2ccccc2)nn1`, the Activity in test [1] is 75%.

In test [1], `COC(=O)CCSC/C=C(\C)CCn1cc(-c2ccc(OC)cc2)nn1` registered an Activity of 91%.

Consider `C/C(=C\CSCCC(=O)O)CCn1cc(-c2ccc(C(C)(C)C)cc2)nn1`, for which, in test [1], the Activity was 88%.

Turning to `CC(C)=CCC/C(C)=C/CC/C(C)=C/Cc1cn(CCCC(=O)O)nn1`, in test [1], the Activity was determined as 83%.

In the case of `CC(C)=CCC/C(C)=C/CC/C(C)=C/CSc1ccccc1C(=O)O` [SALIRASIB], it took 25.5 µM to reach half-maximal inhibition in test [2] (IC50).

For `C/C(=C\CSCCC(=O)O)CCn1cc(CCc2ccc(-c3ccc(F)cc3)cc2)nn1`, the Activity in test [1] amounted to 42%.

Regarding `CCCCCc1cn(CC/C(C)=C/CSCCC(=O)OC)nn1`, the Activity in test [1] worked out at 76%.

`COC(=O)CCSC/C=C(\C)CCn1cc(CCOC2CCCCO2)nn1` (centres undefined) had an Activity in test [1] of 80%.

In the case of `CC(C)=CCC/C(C)=C/CCc1cn(CCCC(=O)O)nn1`, the Activity in test [1] amounted to 90%.

With `CC(C)=CCC/C(C)=C/CC/C(C)=C/Cc1cn(CCC(=O)O)nn1`, in test [1], the Activity was 53%.

Molecule `C/C(=C\CSCCC(=O)O)CCn1cc(COc2ccccc2)nn1` yielded an Activity in test [1] of 89%.

For `COC(=O)CCSC/C=C(\C)CCn1cc(CCc2ccc(-c3ccccc3)cc2)nn1`, the IC50 with MEF [3] is 33 µM; in the test with MEF [5] it was greater than 100 µM; in test [6] it was 8 µM; in test [2], 0.8 µM. Also, the inhibition entry in test [4] was “Active”. The Activity in test [1] amounted to 14%.

As to `C/C(=C\CSCCC(=O)O)CCn1cc(CCc2ccc(-c3cccs3)cc2)nn1`, in test [1], the Activity turned out to be 63%.

`COC(=O)CCSC/C=C(\C)CCn1cc(CCc2ccccc2-c2ccccc2)nn1` gave an Activity in test [1] of 74%.

In test [1], `C/C(=C\CSCCC(=O)O)CCn1cc(CCc2cccc(-c3ccccc3)c2)nn1` had an Activity of 74%.

For the molecule `COC(=O)CCSC/C=C(\C)CCn1cc(CCc2ccc(-c3cccc(C#N)c3)cc2)nn1`, the Activity in test [1] stood at 30%.

Regarding `COC(=O)CCSC/C=C(\C)CCn1cc(CCc2cccc(-c3ccccc3)c2)nn1`, the figures for the IC50 (in the test with MEF [3]; in the test with MEF [5]; in test [2]) were 55 µM, greater than 100 µM and 29 µM, respectively. The same molecule showed an Activity in test [1] of 65%.

In test [2], `COC(=O)CCSC/C=C(\C)CCn1cc(CCc2ccccc2)nn1` displayed a concentration for half-maximal inhibition (IC50) of 41 µM. Further, the Activity in test [1] was 69%.

In test [1], `COC(=O)CCSC/C=C(\C)CCn1cc(-c2ccc(C(C)(C)C)cc2)nn1` came in with an Activity of 84%.

As to `CCCCCCCCCCc1cn(CC/C(C)=C/CSCCC(=O)OC)nn1`, the Activity in test [1] is 67%.

In test [1], `CC(C)=CCC/C(C)=C/CC/C(C)=C/Cc1cn(CC(=O)O)nn1` displayed an Activity of 65%.

In test [1], `COC(=O)CCSC/C=C(\C)CCn1cc(CCC(C)C)nn1` yielded an Activity of 77%.

Take `C/C(=C\CSCCC(=O)O)CCn1cc(CCc2ccc(-c3cccc(C#N)c3)cc2)nn1`: the Activity in test [1] stood at 74%.

For `COC(=O)CCSC/C=C(\C)CCn1cc(CCc2ccc(-c3cccs3)cc2)nn1`, in test [1], the Activity is 57%.

In the case of `COC(=O)CCSC/C=C(\C)CCn1cc(COc2ccc(-c3ccccc3)cc2)nn1`, the Activity in test [1] was 67%.

`C/C(=C\CSCCC(=O)O)CCn1cc(-c2ccccc2)nn1`: the Activity in test [1] came out at 88%.

Molecule `C/C(=C\CSCCC(=O)O)CCn1cc(-c2cccc3ccccc23)nn1` yielded an Activity in test [1] of 77%.

For `COC(=O)CCSC/C=C(\C)CCn1cc(Cc2ccccc2)nn1`, the Activity in test [1] amounted to 80%.

Regarding `COC(=O)CCSC/C=C(\C)CCn1cc(-c2cccc3ccccc23)nn1`, the IC50 with MEF [3] was 96 µM; with MEF [5] it was greater than 100 µM. In test [1], this molecule returned an Activity of 82%.

Molecule `CC(C)=CCC/C(C)=C/CCc1cn(CCC(=O)O)nn1` returned an Activity in test [1] of 75%.

In test [2], `C/C(=C\CSCCC(=O)O)CCn1cc(CCOC2CCCCO2)nn1` (centres undefined) returned an IC50 greater than 100 µM. Besides, in test [1], the Activity came out at 90%.

The molecule `C/C(=C\CSCCC(=O)O)CCn1cc(Cc2ccccc2)nn1` registered an Activity in test [1] of 82%.

Regarding `CC(C)=CC/C(=C\CSC[C@H](NC(=O)c1ccccc1Oc1ccccc1)C(=O)O)CCc1ccc(-c2ccccc2)cc1`, in test [2], the IC50 worked out at 2.5 µM.

Consider `C/C(=C\CSCCC(=O)O)CCn1cc(-c2ccsc2)nn1`, for which the Activity in test [1] was 80%.

What is called IC50 is the point on the concentration scale where inhibition reaches its midpoint. Read a low IC50 as greater potency.

Source of the values: ChEMBL document CHEMBL2034867, “S-Farnesyl-Thiopropionic Acid (FTPA) Triazoles as Potent Inhibitors of Isoprenylcysteine Carboxyl Methyltransferase” (ACS Med Chem Lett, 2012).
